Reference: ChEMBL document CHEMBL3112425, “Design, synthesis, and structure-activity relationship studies of a potent PACE4 inhibitor” (J Med Chem, 2014)
Square brackets hold non-standard residues; d marks the D form. Peptide text beside a SMILES is read from it. * marks the point of attachment. Phe(4-guanidino) = N=C(N)Nc1ccc(C[C@H](N)C(=O)O)cc1; NH(4-amidinobenzyl) = N=C(N)c1ccc(CN*)cc1; X2 = N=C(N)NCCCN(CC(N)=O)N*; Nle = CCCC[C@H](N)C(=O)O

Experiments:
[1] = target: T1, Proprotein convertase subtilisin/kexin type 6 (Homo sapiens, UniProt P29122); test: Inhibition of human recombinant PACE4 expressed in drosophila schneider 2 cells using pyroGlu-Arg-Thr-Lys-Arg-AMC as substrate after 1 hr
T1 sequence (P29122 whole entry): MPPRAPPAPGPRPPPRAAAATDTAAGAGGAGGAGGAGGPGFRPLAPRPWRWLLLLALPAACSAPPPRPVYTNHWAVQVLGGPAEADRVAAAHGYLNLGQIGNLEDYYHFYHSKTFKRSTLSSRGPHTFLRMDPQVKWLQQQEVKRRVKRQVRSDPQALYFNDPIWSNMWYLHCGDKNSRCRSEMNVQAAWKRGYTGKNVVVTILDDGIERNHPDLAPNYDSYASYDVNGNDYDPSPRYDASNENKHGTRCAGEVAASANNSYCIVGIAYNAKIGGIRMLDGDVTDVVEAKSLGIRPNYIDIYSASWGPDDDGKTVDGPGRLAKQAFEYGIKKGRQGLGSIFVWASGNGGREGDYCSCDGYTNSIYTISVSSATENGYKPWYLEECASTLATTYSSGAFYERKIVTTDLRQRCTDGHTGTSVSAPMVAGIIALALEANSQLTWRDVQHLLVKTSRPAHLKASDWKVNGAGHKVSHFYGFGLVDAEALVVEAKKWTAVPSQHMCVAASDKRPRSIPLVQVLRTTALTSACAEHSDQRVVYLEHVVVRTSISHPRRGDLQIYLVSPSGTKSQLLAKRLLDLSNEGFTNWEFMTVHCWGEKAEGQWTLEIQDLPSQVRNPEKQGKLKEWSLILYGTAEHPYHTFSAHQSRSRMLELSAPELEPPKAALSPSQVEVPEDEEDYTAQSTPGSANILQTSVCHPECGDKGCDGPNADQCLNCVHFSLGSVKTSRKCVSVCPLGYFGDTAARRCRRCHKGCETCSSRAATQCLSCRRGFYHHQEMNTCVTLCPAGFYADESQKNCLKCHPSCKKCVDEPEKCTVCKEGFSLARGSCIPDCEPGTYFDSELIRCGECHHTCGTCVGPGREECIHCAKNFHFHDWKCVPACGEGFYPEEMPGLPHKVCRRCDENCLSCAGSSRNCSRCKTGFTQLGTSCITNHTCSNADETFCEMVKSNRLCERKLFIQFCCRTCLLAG
Method in brief: (§1)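 Human enzymes were expressed in Drosophila S2 cells and purified. Fluorogenic pyroGlu-RTKR-AMC was used at fixed concentration with varied inhibitor, 37 °C over 1 h. Buffers: furin, 100 mM Hepes pH 7.5, 1 mM CaCl2, 1 mM β-mercaptoethanol, 1.8 mg/mL BSA; PACE4 and PC7, 20 mM Bis-Tris pH 6.5, 1 mM CaCl2, 1.8 mg/mL BSA; PC2, same buffer at pH 5.7. Ki from IC50 (Cheng–Prusoff), or apparent Ki (Morrison) for tight binders. Triplicate, mean ± SD.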

Furin = Furin (Homo sapiens, UniProt P09958); test: Inhibition of human recombinant furin expressed in drosophila schneider 2 cells using pyroGlu-Arg-Thr-Lys-Arg-AMC as substrate after 1 hr; method in brief: as §1
[2] = Acute toxicity in human DU145 cells assessed as cell death/lysis at 100 uM after 4 hrs by LDH assay; format: cell-based, DU-145; details: read-out: INH
Method in brief: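 DU145 cells (RPMI 1640, 5% FBS, 37 °C, 5% CO2) plated; 24 h later peptides added at 100 μM. After 4 h, release of lactate dehydrogenase into the medium was quantified enzymatically with a commercial LDH cytotoxicity kit as the measure of acute membrane damage/lysis.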

PC-3 [3] = test: Cytotoxicity against human PC3 cells up to 350 uM after 72 hrs by MTT assay; format: functional
Method in brief: (§2)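 Prostate cancer cells were kept in RPMI 1640 at 37 °C, 5% CO2, with 5% FBS for DU145 and 10% FBS for LNCaP and PC3. After 24 h, medium was changed and peptides added at various concentrations, up to 350 μM. Viability was read by MTT after 72 h treatment. IC50 from dose–response curves, triplicate, mean ± SEM.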

LNCaP = test: Cytotoxicity against human LNCAP cells after 72 hrs by MTT assay; format: functional, cell-based; method in brief: as §2
DU-145 = test: Cytotoxicity against human DU145 cells after 72 hrs by MTT assay; format: functional, cell-based; details: DU-145, 72 h; method in brief: as §2
[4] = Half life in CD-1 mouse plasma at 0.5 ug/uL by RP-HPLC analysis; format: ADME, cell-free
Method in brief: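 Peptides at 0.5 μg/μL were incubated at 37 °C in heparinized plasma pooled from mixed-sex CD1 mice. At each time point the reaction was stopped with 1 M guanidinium-HCl, then acetonitrile, and proteins were spun out. Supernatant peptide AUC (RP-HPLC) was compared with non-incubated samples. Half-life came from a one-phase decay fit. Run ≥3 times, duplicate per time point.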

Plasma = test: Drug degradation in CD-1 mouse plasma at 0.5 ug/uL after 30 mins by MALDI-TOF MS analysis; format: ADME, cell-free; details: 0.5 h
Method in brief: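 For fragment mapping, 100 μg peptide was incubated in murine plasma at 37 °C. At each time point, plasma samples were quenched with 3% TFA. Proteins were precipitated with 2 volumes acetonitrile and centrifuged at 17 000g. Supernatants were analyzed by MALDI-TOF MS for C-terminally truncated fragments.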

PC-3 [5] = test: Cytotoxicity against human PC3 cells after 72 hrs by MTT assay; format: functional, cell-based; details: PC-3, 72 h; method in brief: as §2

Furin, sequence (P09958 whole entry): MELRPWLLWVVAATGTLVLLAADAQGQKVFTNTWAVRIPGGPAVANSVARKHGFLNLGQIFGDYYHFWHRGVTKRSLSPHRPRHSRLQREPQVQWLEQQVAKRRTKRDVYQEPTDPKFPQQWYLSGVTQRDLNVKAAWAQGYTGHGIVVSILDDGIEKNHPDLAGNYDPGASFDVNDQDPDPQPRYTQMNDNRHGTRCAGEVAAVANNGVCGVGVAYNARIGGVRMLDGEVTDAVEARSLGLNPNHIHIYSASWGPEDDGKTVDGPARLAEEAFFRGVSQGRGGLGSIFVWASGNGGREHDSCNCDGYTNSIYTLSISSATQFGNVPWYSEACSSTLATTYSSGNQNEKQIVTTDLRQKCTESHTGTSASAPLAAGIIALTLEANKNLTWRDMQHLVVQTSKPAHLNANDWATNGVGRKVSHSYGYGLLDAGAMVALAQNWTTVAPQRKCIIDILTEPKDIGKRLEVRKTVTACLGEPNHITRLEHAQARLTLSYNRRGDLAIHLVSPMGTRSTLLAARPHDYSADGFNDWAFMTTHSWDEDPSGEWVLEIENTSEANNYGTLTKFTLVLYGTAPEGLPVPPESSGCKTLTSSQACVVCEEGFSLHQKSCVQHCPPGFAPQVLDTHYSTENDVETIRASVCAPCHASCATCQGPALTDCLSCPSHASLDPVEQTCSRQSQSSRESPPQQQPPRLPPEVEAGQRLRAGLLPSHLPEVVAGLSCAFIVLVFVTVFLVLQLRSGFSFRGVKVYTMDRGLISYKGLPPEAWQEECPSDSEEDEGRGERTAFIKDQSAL

CCCC[C@H](NC(C)=O)C(=O)N[C@@H](CCCC)C(=O)N[C@@H](CC(C)C)C(=O)N[C@@H](CCCC)C(=O)N[C@@H](CCCN=C(N)N)C(=O)N[C@H](C(=O)N[C@@H](CCCCN)C(=O)N[C@@H](CCCN=C(N)N)C(N)=O)C(C)C
Ki [1]: 60 nM | Ki (Furin): 1070 nM

CC(=O)N[C@@H](CC(C)C)C(=O)N[C@@H](CC(C)C)C(=O)N[C@@H](CC(C)C)C(=O)N[C@H](CC(C)C)C(=O)N[C@@H](CCCNC(=N)N)C(=O)N[C@H](C(=O)N[C@@H](CCCCN)C(=O)N[C@@H](CCCNC(=N)N)C(N)=O)C(C)C
Ki [1]: 14000 nM | Ki (Furin): 9550 nM

CCCC[C@H](NC(C)=O)C(=O)N[C@@H](CCCC)C(=O)N[C@@H](CC(C)C)C(=O)N[C@@H](CC(C)C)C(=O)N[C@@H](CCCN=C(N)N)C(=O)N[C@H](C(=O)N[C@@H](CCCCN)C(=O)N[C@@H](CCCN=C(N)N)C(N)=O)C(C)C
Ki [1]: 57 nM | Ki (Furin): 950 nM

CCCC[C@H](NC(=O)[C@H](CC(C)C)NC(=O)[C@H](CC(C)C)NC(=O)[C@H](CC(C)C)NC(C)=O)C(=O)N[C@@H](CCCN=C(N)N)C(=O)N[C@H](C(=O)N[C@@H](CCCCN)C(=O)N[C@@H](CCCN=C(N)N)C(N)=O)C(C)C (Ac-LLL[Nle]RVKR-NH2)
Ki [1]: 27 nM | Ki (Furin): 560 nM | cytotoxicity at 4 h, 100 µM [2]: < 5%

CCCC[C@H](NC(=O)[C@H](CC(C)C)NC(=O)[C@H](CC(C)C)NC(=O)[C@H](CC(C)C)NC(C)=O)C(=O)N[C@@H](CCCNC(=N)N)C(=O)N[C@H](C(=O)N[C@@H](CCCCN)C(=O)N[C@@H](CCCNC(=N)N)C(N)=O)C(C)C (Ac-LLL[Nle]RVKR-NH2)
inhibition (INH) (PC-3 [3]): <50% | IC50 (LNCaP): 220000 nM | IC50 (DU-145): 110000 nM

CCCC[C@H](NC(C)=O)C(=O)N[C@@H](CC(C)C)C(=O)N[C@@H](CC(C)C)C(=O)N[C@@H](CC(C)C)C(=O)N[C@@H](CCCNC(=N)N)C(=O)N[C@H](C(=O)N[C@@H](CCCCN)C(=O)N[C@@H](CCCNC(=N)N)C(N)=O)C(C)C
Ki [1]: 21 nM | Ki (Furin): 650 nM | cytotoxicity at 4 h, 100 µM [2]: < 5% | inhibition (INH) (PC-3 [3]): <50% | IC50 (LNCaP): 180000 nM | IC50 (DU-145): 150000 nM

CC(=O)N[C@@H](CC(C)C)C(=O)N[C@H](CC(C)C)C(=O)N[C@@H](CC(C)C)C(=O)N[C@@H](CC(C)C)C(=O)N[C@@H](CCCN=C(N)N)C(=O)N[C@H](C(=O)N[C@@H](CCCCN)C(=O)N[C@@H](CCCN=C(N)N)C(N)=O)C(C)C
Ki [1]: 700 nM | Ki (Furin): 2800 nM

CCCC[C@H](NC(=O)[C@H](CC(C)C)NC(=O)[C@H](CC(C)C)NC(C)=O)C(=O)N[C@@H](CCCC)C(=O)N[C@@H](CCCN=C(N)N)C(=O)N[C@H](C(=O)N[C@@H](CCCCN)C(=O)N[C@@H](CCCN=C(N)N)C(N)=O)C(C)C (Ac-LL[Nle][Nle]RVKR-NH2)
Ki [1]: 350 nM | Ki (Furin): 2100 nM

CCCC[C@H](NC(=O)[C@H](CC(C)C)NC(C)=O)C(=O)N[C@@H](CCCC)C(=O)N[C@@H](CC(C)C)C(=O)N[C@@H](CCCN=C(N)N)C(=O)N[C@H](C(=O)N[C@@H](CCCCN)C(=O)N[C@@H](CCCN=C(N)N)C(N)=O)C(C)C (Ac-L[Nle][Nle]LRVKR-NH2)
Ki [1]: 170 nM | Ki (Furin): 2300 nM

CC(=O)N[C@@H](CC(C)C)C(=O)N[C@@H](CC(C)C)C(=O)N[C@H](CC(C)C)C(=O)N[C@@H](CC(C)C)C(=O)N[C@@H](CCCNC(=N)N)C(=O)N[C@H](C(=O)N[C@@H](CCCCN)C(=O)N[C@@H](CCCNC(=N)N)C(N)=O)C(C)C
Ki [1]: 6260 nM | Ki (Furin): 980 nM | cytotoxicity at 4 h, 100 µM [2]: < 5% | inhibition (INH) (PC-3 [3]): <50% | IC50 (LNCaP): 130000 nM | IC50 (DU-145): 190000 nM

CC(=O)N[C@@H](CC(C)C)C(=O)N[C@@H](CC(C)C)C(=O)N[C@@H](CC(C)C)C(=O)N[C@@H](CC(C)C)C(=O)N[C@@H](CCCNC(=N)N)C(=O)N[C@H](C(=O)N[C@@H](CCCCN)C(=O)N[C@@H](Cc1ccc(NC(=N)N)cc1)C(N)=O)C(C)C (Ac-LLLLRVK[Phe(4-guanidino)]-NH2)
Ki [1]: 960 nM | Ki (Furin): 11000 nM

CCCC[C@H](NC(C)=O)C(=O)N[C@@H](CCCC)C(=O)N[C@@H](CCCC)C(=O)N[C@@H](CCCC)C(=O)N[C@@H](CCCNC(=N)N)C(=O)N[C@H](C(=O)N[C@@H](CCCCN)C(=O)N[C@@H](CCCNC(=N)N)C(N)=O)C(C)C
Ki [1]: 500 nM | Ki (Furin): 2550 nM

CC(=O)N[C@@H](CC(C)C)C(=O)N[C@@H](CC(C)C)C(=O)N[C@@H](CC(C)C)C(=O)N[C@@H](CC(C)C)C(=O)N[C@@H](CCCNC(=N)N)C(=O)N[C@H](C(=O)N[C@@H](CCCCN)C(=O)NN(CCCNC(=N)N)CC(N)=O)C(C)C (Ac-LLLLRVK-X2)
Ki [1]: 400 nM | Ki (Furin): 1120 nM | cytotoxicity at 4 h, 100 µM [2]: < 5% | inhibition (INH) (PC-3 [3]): <50% | half-life at 0.5 ug/uL [4]: 5.6 h | IC50 (LNCaP): 240000 nM | IC50 (DU-145): 270000 nM

CCCC[C@H](NC(=O)[C@H](CC(C)C)NC(C)=O)C(=O)N[C@@H](CC(C)C)C(=O)N[C@@H](CC(C)C)C(=O)N[C@@H](CCCNC(=N)N)C(=O)N[C@H](C(=O)N[C@@H](CCCCN)C(=O)N[C@@H](CCCNC(=N)N)C(N)=O)C(C)C (Ac-L[Nle]LLRVKR-NH2)
Ki [1]: 39 nM | Ki (Furin): 980 nM

CCCC[C@H](NC(C)=O)C(=O)N[C@@H](CC(C)C)C(=O)N[C@@H](CC(C)C)C(=O)N[C@@H](CCCC)C(=O)N[C@@H](CCCNC(=N)N)C(=O)N[C@H](C(=O)N[C@@H](CCCCN)C(=O)N[C@@H](CCCNC(=N)N)C(N)=O)C(C)C
Ki [1]: 14 nM | Ki (Furin): 680 nM | cytotoxicity at 4 h, 100 µM [2]: < 5% | inhibition (INH) (PC-3 [3]): <50% | IC50 (LNCaP): 90000 nM | Stability (Plasma): Unstable | IC50 (DU-145): 40000 nM

CC(=O)N[C@@H](CC(C)C)C(=O)N[C@@H](CC(C)C)C(=O)N[C@@H](CC(C)C)C(=O)N[C@@H](CC(C)C)C(=O)N[C@@H](CCCNC(=N)N)C(=O)N[C@H](C(=O)N[C@@H](CCCCN)C(=O)NCc1ccc(C(=N)N)cc1)C(C)C (Ac-LLLLRVK-{NH(4-amidinobenzyl)})
IC50 (LNCaP): 40000 nM | IC50 (PC-3 [5]): 150000 nM | IC50 (DU-145): 25000 nM
